The results in this text go back to ChEMBL document CHEMBL2034829, “Truncated phosphonated C-1'-branched N,O-nucleosides: a new class of antiviral agents” (Bioorg Med Chem, 2012).

The test system of data set [1] is Human immunodeficiency virus 1. Briefly: Antiviral activity against HIV1 infected in CEM cells after 72 hrs by GFP reporter gene assay. Type of data set: functional, organism-based. The following applies: for Activity: CCRF-CEM; for IC50: Human immunodeficiency virus 1, CCRF-CEM. A digest of the protocol:
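CEM T cells carrying an HIV-1 LTR-driven GFP plasmid; 5 × 10^5 cells infected 2 h in 100 µl with supernatant of chronically HIV-infected H9 cells (20 ng/mL p24 equivalent) with compounds at 1000, 100, 10, 1 µM; medium then added, 72 h culture; inhibition scored by GFP expression; IC50 = concentration inhibiting 50% infection; zidovudine internal positive control.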
In general terms: In a reporter assay the amount or activity of a reporter protein is the signal.

Data set [2] has as its system Human T-cell leukemia virus type I. As to the kind of experiment: Antiviral activity against HTLV1 infected in PBMC assessed as decrease in viral core protein p19 production. Type of data set: functional, organism-based. A digest of the protocol:
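PBMC co-cultivated with a chronically HTLV-1-infected cell line, with test compounds present; infection measured as production of viral core protein p19.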

Data set [3] concerns Human immunodeficiency virus 1. Briefly: Ratio of AZT IC50 to compound IC50 for HIV1. The format is functional.
The nature of data set [4]: Cytotoxicity against human MOLT3 cells by MTS assay. Type of data set: cell-based. To be noted: MOLT-3 cells. A digest of the protocol: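 MOLT-3 cells (1 × 10^4) seeded with or without compounds at 1000 to 1 µM. Metabolic activity read colorimetrically as MTS formazan formation. CC50 is the concentration giving 50% inhibition of metabolic activity.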
(In general: Tetrazolium assays rely on reduction of a dye to a coloured formazan, in cell work by metabolically active cells.)

A short description of data set [5]: Selectivity index, ratio of CC50 for human MOLT3 cells to IC50 for HIV1. The format is functional, MOLT-3. In a few lines: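 SI = CC50/IC50. CC50 from MTS formazan colorimetric assay: 1 × 10^4 MOLT-3 cells with or without compounds at 1000 to 1 µM, concentration reducing metabolic activity 50%. IC50 from CEM-GFP HIV-1 infection (2 h exposure with compounds at 1000–1 µM, 72 h culture, GFP read-out).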

A short description of data set [6]: Ratio of compound CC50 to AZT CC50 for human MOLT3 cells. To be noted: MOLT-3 cells. Type of data set: cell-based.

Activity calls are given as the source filed them. No cut-off for these calls is given here. Some results are limits rather than exact numbers.

Take `CCOC(=O)[C@]1(n2ccc(NC(C)=O)nc2=O)C[C@H](P(=O)(OCC)OCC)N(C)O1` (racemic): the result in data set [1] and in data set [2] was inactive.
`CCOC(=O)[C@@]1(n2ccc(=O)[nH]c2=O)C[C@H](P(=O)(OCC)OCC)N(C)O1` (racemic): in data set [1], the IC50 (commonly the concentration that gives 50% inhibition) amounted to 132 µM. The “Ratio IC50” value in data set [3] was 28. The CC50 (commonly the concentration that lowers cell viability or growth by half) in data set [4] is over 1000 µM. Also, the “Ratio CC50/IC50” value in data set [5] is 7.57. The selectivity ratio in data set [6] is 83. The result in data set [2] was inactive.
`CCOC(=O)[C@@]1(n2cc(F)c(=O)[nH]c2=O)C[C@H](P(=O)(OCC)OCC)N(C)O1` (racemic) gave an IC50 in data set [1] of 220 µM. Also, the “Ratio IC50” value in data set [3] turned out to be 28. In data set [4], this compound displayed a CC50 of over 1000 µM. For the same compound, the “Ratio CC50/IC50” value in data set [5] is recorded as 4.5. For the same compound, the selectivity ratio in data set [6] turned out to be 83. Also, the result in data set [2] was inactive.
`CCOC(=O)[C@]1(n2cc(C)c(=O)[nH]c2=O)C[C@H](P(=O)(OCC)OCC)N(C)O1` (racemic): the outcome in data set [1] and in data set [2] was inactive.
In the case of `CCOC(=O)[C@]1(n2cc(F)c(=O)[nH]c2=O)C[C@H](P(=O)(OCC)OCC)N(C)O1` (racemic), the outcome in data set [1] and in data set [2] was inactive.
As for `CCOC(=O)[C@@]1(n2ccc(NC(C)=O)nc2=O)C[C@H](P(=O)(OCC)OCC)N(C)O1` (racemic), the IC50 in data set [1] was over 1000 µM. In data set [4], this compound displayed a CC50 of over 1000 µM. Also, in data set [2], the result was inactive.
As to `CCOC(=O)[C@@]1(n2ccc(N)nc2=O)C[C@H](P(=O)(OCC)OCC)N(C)O1` (racemic), half-maximal inhibition in data set [1] (IC50) required 180 µM. The CC50 in data set [4] is over 1000 µM. The “Ratio CC50/IC50” value in data set [5] is 7.02. For the same compound, the outcome in data set [2] was inactive.
`CCOC(=O)[C@]1(n2ccc(=O)[nH]c2=O)C[C@H](P(=O)(OCC)OCC)N(C)O1` (relative stereo): the outcome in data set [1] and in data set [2] was inactive.
The compound `CCOC(=O)[C@@]1(n2cc(C)c(=O)[nH]c2=O)C[C@H](P(=O)(OCC)OCC)N(C)O1` (racemic) returned an IC50 in data set [1] of over 1000 µM. The compound further returned a CC50 in data set [4] of over 1000 µM. For the same compound, the result in data set [2] was inactive.
`Cc1cn([C@H]2C[C@H](N=[N+]=[N-])[C@@H](CO)O2)c(=O)[nH]c1=O` [ZIDOVUDINE] displayed an IC50 in data set [1] of 7.7 µM. This compound returned a CC50 in data set [4] of 12.1 µM. For the same compound, in data set [5], the “Ratio CC50/IC50” value is 1.57.
